Measurements reported in ChEMBL document CHEMBL4689842, “EUbOPEN Chemogenomics Library wave 1” (2021).

Tested on: HEK-293T
Assay: Multiplex assay against HEK293T;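 on Population Tubulin-Different-Phenotype (%): share of the cells with healthy nuclei that show this phenotype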
Type: toxicity, cell-based
Conditions: human
Procedure, shortened: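 Live cells were stained at seeding with Hoechst33342, BioTracker Green Microtubule Cytoskeleton Dye, MitoTracker Red and Annexin V Alexa Fluor 680. Following compound addition, they were imaged on a CQ1 microscope at 37°C and 5% CO2 and gated by CellPathfinder machine learning into Hoechst high-intensity objects or normal cells, with normal cells split into healthy, pyknosed or fragmented nuclei and pyknosed cells into mitotic or apoptotic. Tubulin, mitochondrial-mass and membrane-permeability phenotypes are per cents of healthy-nucleus cells.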

[1] = 12 h, 1 µM, compound concentration 1 uM, replicate 1
[2] = 12 h, 1 µM, compound concentration 1 uM, replicate 2
[3] = 12 h, 10 µM, compound concentration 10 uM, replicate 1
[4] = 12 h, 10 µM, compound concentration 10 uM, replicate 2
[5] = 24 h, 1 µM, compound concentration 1 uM, replicate 1
[6] = 24 h, 1 µM, compound concentration 1 uM, replicate 2
[7] = 24 h, 10 µM, compound concentration 10 uM, replicate 1
[8] = 24 h, 10 µM, compound concentration 10 uM, replicate 2
[9] = 48 h, 1 µM, compound concentration 1 uM, replicate 1
[10] = 48 h, 1 µM, compound concentration 1 uM, replicate 2
[11] = 48 h, 10 µM, compound concentration 10 uM, replicate 1
[12] = 48 h, 10 µM, compound concentration 10 uM, replicate 2

## CNc1cc(Oc2cc(C(=O)Nc3cc(N4CCN(C)CC4)cc(C(F)(F)F)c3)ccc2C)ncn1
[1]
  Population Apoptotic (%): 79%
  Population Fragmented Nuclei (%): 14%
  Population Healthy Nuclei (%): 13%
  Population Hoechst High Intensity Objects (%): 20%
  Population Membrane Permeable-Phenotype (%): 0%
  Population Mitochondria Different-Phenotype (%): 96%
  Population Mitotic Cells (%): 20%
  Population Normal (%): 79%
  Population Pyknosed Nuclei (%): 72%
  Population Tubulin-Different-Phenotype (%): 89%
  Total Cell Count: 263
[2]
  Population Apoptotic (%): 41%
  Population Fragmented Nuclei (%): 8%
  Population Healthy Nuclei (%): 21%
  Population Hoechst High Intensity Objects (%): 6%
  Population Membrane Permeable-Phenotype (%): 2%
  Population Mitochondria Different-Phenotype (%): 69%
  Population Mitotic Cells (%): 58%
  Population Normal (%): 93%
  Population Pyknosed Nuclei (%): 70%
  Population Tubulin-Different-Phenotype (%): 76%
  Total Cell Count: 213
[3]
  Population Apoptotic (%): 86%
  Population Fragmented Nuclei (%): 17%
  Population Healthy Nuclei (%): 3%
  Population Hoechst High Intensity Objects (%): 21%
  Population Membrane Permeable-Phenotype (%): 0%
  Population Mitochondria Different-Phenotype (%): 100%
  Population Mitotic Cells (%): 13%
  Population Normal (%): 78%
  Population Pyknosed Nuclei (%): 80%
  Population Tubulin-Different-Phenotype (%): 83%
  Total Cell Count: 256
[4]
  Population Apoptotic (%): 98%
  Population Fragmented Nuclei (%): 5%
  Population Healthy Nuclei (%): 4%
  Population Hoechst High Intensity Objects (%): 14%
  Population Mitotic Cells (%): 1%
  Population Normal (%): 85%
  Population Pyknosed Nuclei (%): 89%
  Population Tubulin-Different-Phenotype (%): 60%
  Total Cell Count: 127
[5]
  Population Apoptotic (%): 73%
  Population Fragmented Nuclei (%): 18%
  Population Healthy Nuclei (%): 12%
  Population Hoechst High Intensity Objects (%): 21%
  Population Membrane Permeable-Phenotype (%): 0%
  Population Mitochondria Different-Phenotype (%): 96%
  Population Mitotic Cells (%): 26%
  Population Normal (%): 78%
  Population Pyknosed Nuclei (%): 69%
  Population Tubulin-Different-Phenotype (%): 81%
  Total Cell Count: 269
[6]
  Population Apoptotic (%): 41%
  Population Fragmented Nuclei (%): 12%
  Population Healthy Nuclei (%): 36%
  Population Hoechst High Intensity Objects (%): 5%
  Population Membrane Permeable-Phenotype (%): 1%
  Population Mitochondria Different-Phenotype (%): 63%
  Population Mitotic Cells (%): 58%
  Population Normal (%): 94%
  Population Pyknosed Nuclei (%): 51%
  Population Tubulin-Different-Phenotype (%): 70%
  Total Cell Count: 284
[7]
  Population Apoptotic (%): 88%
  Population Fragmented Nuclei (%): 15%
  Population Healthy Nuclei (%): 0%
  Population Hoechst High Intensity Objects (%): 26%
  Population Membrane Permeable-Phenotype (%): 0%
  Population Mitochondria Different-Phenotype (%): 100%
  Population Mitotic Cells (%): 11%
  Population Normal (%): 73%
  Population Pyknosed Nuclei (%): 84%
  Population Tubulin-Different-Phenotype (%): 100%
  Total Cell Count: 264
[8]
  Population Apoptotic (%): 97%
  Population Fragmented Nuclei (%): 6%
  Population Healthy Nuclei (%): 3%
  Population Hoechst High Intensity Objects (%): 18%
  Population Mitotic Cells (%): 2%
  Population Normal (%): 81%
  Population Pyknosed Nuclei (%): 89%
  Population Tubulin-Different-Phenotype (%): 75%
  Total Cell Count: 126
[9]
  Population Apoptotic (%): 68%
  Population Fragmented Nuclei (%): 24%
  Population Healthy Nuclei (%): 21%
  Population Hoechst High Intensity Objects (%): 18%
  Population Membrane Permeable-Phenotype (%): 1%
  Population Mitochondria Different-Phenotype (%): 76%
  Population Mitotic Cells (%): 31%
  Population Normal (%): 81%
  Population Pyknosed Nuclei (%): 54%
  Population Tubulin-Different-Phenotype (%): 74%
  Total Cell Count: 297
[10]
  Population Apoptotic (%): 40%
  Population Fragmented Nuclei (%): 14%
  Population Healthy Nuclei (%): 65%
  Population Hoechst High Intensity Objects (%): 4%
  Population Membrane Permeable-Phenotype (%): 6%
  Population Mitochondria Different-Phenotype (%): 25%
  Population Mitotic Cells (%): 59%
  Population Normal (%): 95%
  Population Pyknosed Nuclei (%): 19%
  Population Tubulin-Different-Phenotype (%): 51%
  Total Cell Count: 421
[11]
  Population Apoptotic (%): 91%
  Population Fragmented Nuclei (%): 32%
  Population Healthy Nuclei (%): 1%
  Population Hoechst High Intensity Objects (%): 29%
  Population Membrane Permeable-Phenotype (%): 0%
  Population Mitochondria Different-Phenotype (%): 100%
  Population Mitotic Cells (%): 8%
  Population Normal (%): 70%
  Population Pyknosed Nuclei (%): 66%
  Population Tubulin-Different-Phenotype (%): 33%
  Total Cell Count: 273
[12]
  Population Apoptotic (%): 98%
  Population Fragmented Nuclei (%): 7%
  Population Healthy Nuclei (%): 5%
  Population Hoechst High Intensity Objects (%): 26%
  Population Membrane Permeable-Phenotype (%): 20%
  Population Mitotic Cells (%): 1%
  Population Normal (%): 73%
  Population Pyknosed Nuclei (%): 87%
  Population Tubulin-Different-Phenotype (%): 80%
  Total Cell Count: 131
